Assay results reported in paper PMC5653211 (Journal of medicinal chemistry, 2017).

How the values were obtained:
α7 nAChR [1] = target: T1, α7 nAChR (Homo sapiens, UniProt P36544); assay: Inhibition of α7 ACh-evoked responses, co-application with 60 µM ACh; format: cell-based; conditions: range 0.3–100 µM; co-applied with 60 µM ACh
Summary of the method: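 Xenopus laevis oocytes expressing human α7 nAChR, two-electrode voltage clamp. Test compound co-applied with 60 µM ACh at 0.3, 1, 3, 10, 30, 100 […] µM. Net charge normalized to responses to 60 µM ACh applied alone. Each point is the mean of at least four cells (± S.E.M.); IC50 values come from the inhibition concentration-response curve.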

α7 nAChR [2] = target: T1, α7 nAChR; assay: PAM-potentiated α7 responses, co-application with 10 µM 1; format: cell-based; conditions: for Potentiation by 1: co-applied with 10 µM 1
Summary of the method: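 Human α7 nAChR in Xenopus laevis oocytes, two-electrode voltage clamp. Test compound at 10, 30 or 100 µM co-applied with 10 µM positive allosteric modulator. Net charge normalized to 60 µM ACh controls in the same cells; at least four cells (± S.E.M.). Desensitization: 60 µM ACh responses recorded before and after test compound application, 210 s traces, averaged over 8 cells and normalized to pre-application ACh controls.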

α7 nAChR [3] = target: T1, α7 nAChR; format: cell-based; conditions: for α7 activation / partial agonism: compound applied alone; for Response when applied alone, of the control ACh response: concentrations of Figure 4, 60 µM ACh control
Summary of the method: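 Two-electrode voltage clamp on Xenopus laevis oocytes expressing human α7 nAChR. Test compound applied alone at 10, 30, 100, 300 µM and 1 mM; one comparator was tested only up to 300 µM. Response taken as net charge normalized to 60 µM ACh applied alone.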

[4] = Hydrolytic stability in water and Ringer's buffer by 1H-NMR; format: physicochemical; conditions: water, room temperature (~ 25 °C), 3 h, 19 h and up to 60 days
muscle type human nAChR = muscle type human nAChR (Homo sapiens, UniProt P02708+Q07001); assay: Activation and ACh competition at muscle type nAChR, oocyte voltage clamp; format: cell-based
[5] = target: human heteromeric nicotinic receptor α4β2 (Homo sapiens, UniProt P17787+P43681); format: cell-based
[6] = target: ganglionic α3β4 human nAChR (Homo sapiens, UniProt P30926+P32297); assay: Activation and ACh competition at ganglionic α3β4 nAChR, oocyte voltage clamp; format: cell-based

| SMILES | Inhibition of α7 ACh responses (α7 nAChR [1]) | Potentiation by 1 (α7 nAChR [2]) | α7 activation / partial agonism (α7 nAChR [3]) | Response when applied alone, of the control ACh response (α7 nAChR [3]) | Potentiated responses relative to the corresponding ones for 7 (α7 nAChR [2]; at 10, 30, and 100 µM + 10 µM 1) | Hydrolytic stability, 1H-NMR spectra vs time zero [4] | Activation (muscle type human nAChR; 30 µM compound) | Antagonism (muscle type human nAChR; co-application with 30 µM ACh) | PAM response enhancement compared to the parent compound 4 (α7 nAChR [2]) [fold] | Reversibility of desensitization (α7 nAChR [2]; 100 µM 7 for 30s, then 10 µM PNU120596, subsequent 60 µM ACh response) | Potentiated response relative to the response to compound applied alone (α7 nAChR [2]; coapplication with 10 µM 1) | Response compared to the control ACh response (α7 nAChR [2]; coapplication with 10 µM 1, over 10-100 µM compound) [fold] | Agonism [5] | Activation ([6]; 30 µM compound) | Antagonism ([6]; co-application with 100 µM ACh) |
| --- | --- | --- | --- | --- | --- | --- | --- | --- | --- | --- | --- | --- | --- | --- | --- |
| CCN1CCN(c2ccccc2)CC1 [compound 5, N-phenyl N’-ethyl piperazine] | lacked the ability to inhibit | failed to show significant potentiated responses | no activation | less than 10% | – | – | – | – | – | – | – | – | – | – | – |
| CC[N+]1(CC)CCN(c2ccccc2)CC1 [compound 4, N,N-diethyl-N’-phenylpiperazine, reference compound] | – | modest potentiation | – | less than 10% | half or less | – | – | – | – | – | – | – | – | – | – |
| CC[S+]1CCN(c2ccccc2)CC1.O=S(=O)([O-])C(F)(F)F [compound 7, 1-ethyl-4-phenylthiomorpholin-1-ium trifluoromethane sulfonate] | – | – | virtually no activation | less than 10% | – | no differences in the spectra | failed to produce measureable activation | weak antagonism | 4 | readily reversible | 2–3 orders of magnitude | 3 to 25 | failed to show agonism | failed to produce measureable activation | weak antagonism |
